STEP block: inhibitors of human striatal-enriched phosphatase STEP | 0.25% of 360,000 active | inhibition, % at 20 µM | AID 588621 | recombinant STEP, OMFP fluorogenic substrate, fluorescence;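 active = inhibition at 20 µM, scaled per plate between control wells, above about 37%, limit read from the data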;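 also: 0% = DMSO with enzyme and substrate and 100% = substrate only without enzyme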
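Material: STEP (striatal-enriched tyrosine phosphatase) enzyme, cell-free; Compound dosing: 20 µM single dose in 1% DMSO; Technique: fluorescence read at 480 nm ex / 540 nm em; Times: reaction 20 min, ambient temperature; Medium: 50 mM Bis-Tris pH 6.0 with 2.5 mM DTT and 0.005% Tween 20; Also added: OMFP at 25 µM.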
HKDC1 inhibitor: HKDC1 (human) hexokinase inhibition; AID 493160; recombinant HKDC1, G6PDH/diaphorase resazurin coupled fluorescence; 0.16% of 340,000 active; inhibition, % at 20 µM; Q2TB90;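 active = inhibition above about 35% when tested at 20 µM, limit read from the data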;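 also: plate controls were DMSO wells with enzyme for no effect and DMSO wells lacking enzyme for full effect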
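Material – in-house recombinant HK5 (HKDC1) enzyme · Quantity – HKDC1 at 5 µg/mL · Buffer or medium – pH 8.0 Tris buffer with 10 mM MgCl2 · Reagent – glucose with 1 mM ATP · Dosing – single 20 µM dose · Times – reaction time 90 min, room temperature, protected from light · Technique – resorufin fluorescence at 613 nm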
Scp1 inh: inhibitors of human Scp-1 phosphatase | Q9GZU7 | Recombinant Scp1, phosphopeptide, malachite green phosphate absorbance | inhibition, % at 20 µM | 0.88% of 340,000 active | AID 493091;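 active = inhibition above about 50% at 20 µM, limit read from the data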;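 also: plate controls were DMSO wells with enzyme for no effect and wells lacking enzyme for full effect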
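Assay system: SCP-1 catalytic fragment, aa 76-261 | Buffer or medium: Tris acetate buffer pH 5.5 with MgCl2 and Tween-20 | Compound: One concentration, 20 µM, with 1.0% DMSO | Also added: Phospho 17-mer peptide substrate | Signal: Absorbance at 630 nm | Incubation: 45 min enzyme reaction at room temperature | Measure: % inhibition of SCP-1 phosphate liberation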
LMPTP block: blocks human LMPTP phosphatase; P24666; AID 651560; 0.22% of 360,000 active; recombinant LMPTP-A, OMFP fluorogenic substrate, fluorescence intensity; inhibition, % at 20 µM;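 active = compounds that cut the enzyme signal by at least half of the control window in the single-dose screen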;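 also: plate controls were DMSO wells with enzyme plus substrate for no effect and substrate without enzyme for full effect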
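Test system – LMPTP-A phosphatase enzyme · Quantity – 0.625 nM LMPTP-A final · Reagent – OMFP substrate, 400 µM final · Dosing – one test concentration per compound, 20 µM, with 3% DMSO overall · Timing – 50 min enzyme reaction at room temperature, protected from light · Detection – fluorescence intensity · Controls – substrate-only low control, DMSO enzyme-plus-substrate high control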
SUMO1 PPI mod: modulators of human SUMO1-mediated protein-protein interactions. inhibition, % at 20 µM. AID 602429. P63165. SUMO1 binding to a labelled peptide, TR-FRET, 1 h. 0.33% of 360,000 active; in the data active = inhibition above about 37%
DNMT1 block: DNMT1 (human) enzyme inhibition | inhibition (reported as % activation of signal), % at 10 µM | 0.83% of 360,000 active | DNMT1 molecular beacon, Hinp1I cleavage, fluorescence | P26358 | AID 588458; in the data active = inhibition above about 50%
Target sequence (P26358 504-1616 limits assumed): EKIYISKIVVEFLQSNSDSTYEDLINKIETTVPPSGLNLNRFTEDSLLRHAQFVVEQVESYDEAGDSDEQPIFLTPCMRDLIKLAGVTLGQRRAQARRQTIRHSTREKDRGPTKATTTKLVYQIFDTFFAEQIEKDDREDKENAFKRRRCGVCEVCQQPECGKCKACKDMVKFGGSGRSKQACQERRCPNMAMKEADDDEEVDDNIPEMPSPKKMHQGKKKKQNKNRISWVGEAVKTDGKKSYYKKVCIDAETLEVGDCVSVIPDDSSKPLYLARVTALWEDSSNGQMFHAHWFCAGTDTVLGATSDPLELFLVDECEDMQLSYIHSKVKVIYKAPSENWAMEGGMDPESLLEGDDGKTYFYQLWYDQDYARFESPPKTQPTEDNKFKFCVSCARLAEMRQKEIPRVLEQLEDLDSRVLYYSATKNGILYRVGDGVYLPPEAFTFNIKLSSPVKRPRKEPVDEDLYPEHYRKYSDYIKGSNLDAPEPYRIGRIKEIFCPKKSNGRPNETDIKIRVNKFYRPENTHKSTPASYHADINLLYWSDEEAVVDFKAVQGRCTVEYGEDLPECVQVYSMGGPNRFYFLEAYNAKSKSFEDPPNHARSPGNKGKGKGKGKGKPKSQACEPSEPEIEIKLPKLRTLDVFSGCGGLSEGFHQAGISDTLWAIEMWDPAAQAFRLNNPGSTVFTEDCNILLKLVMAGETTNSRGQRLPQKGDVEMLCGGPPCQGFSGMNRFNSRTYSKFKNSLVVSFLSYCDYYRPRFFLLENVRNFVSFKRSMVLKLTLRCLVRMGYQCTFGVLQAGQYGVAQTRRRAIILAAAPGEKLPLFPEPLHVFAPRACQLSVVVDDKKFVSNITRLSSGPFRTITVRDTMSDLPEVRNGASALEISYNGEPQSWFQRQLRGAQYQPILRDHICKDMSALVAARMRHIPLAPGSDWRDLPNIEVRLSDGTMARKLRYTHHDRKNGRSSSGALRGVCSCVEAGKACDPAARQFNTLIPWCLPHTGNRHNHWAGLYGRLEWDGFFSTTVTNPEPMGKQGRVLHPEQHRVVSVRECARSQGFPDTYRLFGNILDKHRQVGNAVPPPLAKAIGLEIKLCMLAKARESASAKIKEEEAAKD
Scp-1 conf: confirmation of human Scp-1 phosphatase inhibitors; shares compounds with Scp1 inh; recombinant SCP-1 catalytic domain, phosphate release, malachite green absorbance; inhibition, % at 20 µM; 61% of 2,500 active;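 also: plate controls were DMSO with enzyme for no effect and buffer wells lacking enzyme for full effect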
MG interference: colorimetric interference in Scp-1 counter-screen. AID 540313. 2,500 tested, under 10 active. Colorimetric interference counterscreen, malachite green absorbance 630 nm. shares compounds with Scp1 inh. apparent inhibition (interference), % at 20 µM;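 also: compounds added after enzyme reaction finished so only phosphate colour detection is probed; plate controls were DMSO wells with completed Scp-1 reaction for no effect and substrate wells lacking enzyme for full effect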
Scp1 DSF: binds human Scp-1, shifting its melting temperature; shares compounds with Scp1 inh; Recombinant SCP1, Sypro Orange thermal shift Tm; thermal shift relative to vanadate control, % at 40 µM; 25% of 1,500 active; AID 540329;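 active = substances whose mean melting-temperature shift, as a percentage of the reference inhibitor's shift, reaches about 5.3%, limit read from the data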;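 also: 0% = Tm of DMSO wells and 100% = Tm with sodium orthovanadate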
Active calls of the source: *; · = not tested or not shown; ! = a repeat was not active. A selection: hits, their analogues and other compounds. The true share with any hit is near 1.8%.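 The calls were made as follows, unless noted: active = inhibition of at least 30% at 20 µM; inactive = the rest.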

SMILES	STEP block	HKDC1 inhibitor	Scp1 inh	LMPTP block	SUMO1 PPI mod	DNMT1 block	Scp-1 conf	MG interference	others
CC(C)CC(NC(=O)CCCNC(=O)CCC(=O)OC1O[C@H]2OC3(C)CC[C@H]4[C@H](C)CCC(C1C)C24OO3)C(=O)O (some centres undefined)	-4	-7	95*	-1	-1	4	-12	-13
O=C(c1cc(Cl)cc(Cl)c1)N1Cc2ccccc2-n2nncc2C1	-1	·	·	-1	-1	4	·	·
Cn1c[n+](C)cc1C(O)c1ccccc1 (centres undefined)	-2	-7	92*!	-1	0	-1	84*	-11	Scp1 DSF=-1
CCOc1ccccc1N=C1SCCCN1C	0	-8	55*	0	-1	2	67*	-11	Scp1 DSF=-7
CCC(CO)(C(=O)OC1C[N+]2(C)CCC1CC2)c1ccccc1 (centres undefined)	1	-12	94*	0	-2	1	80*	-17	Scp1 DSF=-1
CCOC(=O)[C@]12Cc3cc(OC)ccc3[C@H]1N(C(C)C)C(=O)c1cc(OC)ccc12	·	·	·	1	7	·	·	·
CC1(C)CC(=O)CC(C)(C)N1O	-2	·	·	-2	2	1	·	·
CC(=O)Nc1ccc(N=Cc2c(O)n(Cc3ccco3)c(=O)[nH]c2=O)cc1	6	8	72*	1	55*	2	51*	-7	Scp1 DSF=-6
CC(C)[N+]12CCC(CC1)C(C(O)(c1ccccc1)c1ccccc1)C2 (centres undefined)	-4	-1	99*	-1	3	1	87*	-11	Scp1 DSF=-27
COc1ccc(OC)c(N2C(=O)NC(=O)/C(=C\c3ccc([N+](=O)[O-])s3)C2=O)c1	4	12	3	5	48*	16	·	·
CNC(C(=O)c1ccccc1)C(OC(C)=O)c1cccc([N+](=O)[O-])c1 (centres undefined)	1	-7	88*	0	-22	-4	-10	-10
C=C1C(O)[C@@H]2O[C@]3(CC[C@H](/C=C/C(C)[C@@H]4CC(C)=CC5(O[C@H](C[C@@](C)(O)C(=O)O)CCC5O)O4)O3)CC[C@H]2O[C@@H]1C(O)CC(C)[C@H]1OC2(CCCCO2)CCC1C (some centres undefined)	·	0	7	·	·	·	·	·
CCOC(=O)c1cc2cc(OC)ccc2n1C1CCN(Cc2ccccc2)CC1	·	·	·	2	-6	·	·	·
CN(C)C1C(=O)C(C(N)=O)=C(O)C2(O)C(=O)C3=C(O)c4c(O)cccc4C(C)(O)C3CC12 (centres undefined)	0	-1	8	7	6	19	·	·
CCN(CC)P(=O)(c1n(CC)cc[n+]1CC)N(CC)CC	-3	-10	103*	3	3	2	80*	-19	Scp1 DSF=-10
O=C1c2ccccc2-c2cc3ccccc3cc21	0	7	-8	1	-25	3	·	·
CCc1ccc(N2C(=O)CC(=O)NC2=O)cc1	-1	-5	-6	0	-3	0	·	·
CCN(CC)c1ccc(/C=C2\C(=O)NC(=O)N(Cc3ccco3)C2=O)cc1	-3	-2	-1	0	5	39	·	·
CCN(CC)C(=O)c1ccc2c(c1)C1C(Cl)C(Sc3ccccc3[N+](=O)[O-])CC1C(C(=O)O)N2 (centres undefined)	6	12	24	50	65*	64*	·	·
COc1cc2c(cc1OC)-c1c(OC)c(OC)cc3c1[C@H](C2)[N+](C)(C)CC3	2	-1	55*	0	1	2	12	-11
O=C1NC(=O)N(c2ccccc2)C(=O)/C1=C\c1ccc([N+](=O)[O-])s1	·	2	17	·	·	·	·	·
CCOC(=O)[C@]12Cc3cc4ccccc4cc3[C@H]1N(Cc1ccccc1)C(=O)c1ccccc12	·	·	·	6	4	·	·	·
COc1cc(O)c2c(c1)/C=C/C[C@H](O)[C@H](O)C(=O)CCC[C@H](C)OC2=O	0	·	·	0	1	2	·	·
CCOC(=O)C1=C(C)c2ccccc2OC1(C(=O)OCC)c1ccccc1 (centres undefined)	-4	4	103*	-1	6	7	39*	-18	Scp1 DSF=-31
CCOC(=O)[C@]12Cc3cc4ccccc4cc3[C@H]1N(Cc1ccccc1)C(=O)c1cc(OC)ccc12	·	·	·	5	7	·	·	·
SMILES	STEP block	HKDC1 inhibitor	Scp1 inh	LMPTP block	SUMO1 PPI mod	DNMT1 block	Scp-1 conf	MG interference	others
C[n+]1ccc(-c2ccncc2)cc1	2	-7	96*	-5	-25	-1	4	-9
CCCC[N+]12CCC(CC1)C(C(=O)c1cccs1)C2 (centres undefined)	-2	-6	98*	0	-7	-3	103*	6	Scp1 DSF=-4
CC(C)CN1Cc2cc(-c3cccc(F)c3)ccc2-n2nncc2C1	1	·	·	1	8	4	·	·
CN1C(=O)NC(=O)/C(=C/c2ccc([N+](=O)[O-])s2)C1=O	6	5	2	3	29	10	·	·
Cc1cc(/C=C2/C(=O)NC(=O)N(C)C2=O)c(C)n1-c1ccccc1	-3	2	-7	2	-10	2	·	·
Cc1cc(/C=C2\C(=O)NC(=O)N(c3ccc(F)cc3)C2=O)c(C)n1-c1cccc(C(=O)O)c1	2	10	11	-1	23	37	·	·
c1ccc2c(c1)CN(Cc1ccc3c(c1)OCO3)Cc1cnnn1-2	1	·	·	-1	2	1	·	·
CCOC(=O)c1ccccc1C(=O)OCC	-3	-4	-12	-2	3	6	·	·
CN1C(=O)NC(=O)/C(=C/c2ccc([N+](=O)[O-])o2)C1=O	·	9	62*	·	·	·	·	·

Source: PubChem (Sanford-Burnham Center for Chemical Genomics)
